Measured values taken from PMC12335033 (BMC Oral Health, 2025).
Where a SMILES comes first, the peptide text is derived from it.

Legend:
type I collagen = conditions: isothermal titration calorimetry and enzyme-linked immunosorbent assays; ref [14] (Lei et al.); cited from earlier work
rat type I collagen [1] = molecular target: rat type I collagen (Rattus norvegicus, UniProt P02454+P02466); experiment: SPR affinity of peptides for type I collagen; type: binding; conditions: for Rmax: SPR, 1:1 binding; for kon: read-out: 1:1 binding ka; for koff: read-out: Kd (dissociation rate constant)
Procedure, shortened: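 Rat type I collagen preconcentrated in sodium acetate (pH 5.0) and amine-coupled to a CM5 chip. Peptide in sodium acetate buffer at five concentrations, 30 µL/min; 100 s contact, 80 s dissociation. Regeneration with glycine 2.0 for 30 s. Three cycles, multicycle kinetics; K_D calculated.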

type I collagen fiber = experiment: Collagen fiber mineralization, TEM/SAED/EDS; conditions: 0.1 mM peptide, 7 d; for electron density distribution of collagen fiber (TEM): 3.90 mM CaCl2, 3.83 mM Na2HPO4, pH 7.0, 37 °C; for SAED arc-shaped patterns (hkl) of hydroxyapatite: 37 °C, control one ring (300); for calcium and phosphate distribution (EDS) / fiber mineralization: pH 7.0, 37 °C; for fiber mineralization: TEM
Procedure, shortened: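 Type I collagen fibers self-assembled in 50 mM glycine/200 mM KCl (pH 9.2), room temperature, 20 min, on nickel grids at 37 °C for 12 h, then fixed in 0.05% glutaraldehyde for 1 h. Grids immersed at 37 °C for 7 d in 3.90 mM CaCl₂/3.83 mM Na₂HPO₄ (pH 7.0) with 0.1 mM peptide, changed every 24 h. Peptide-free control. Rinsed, ethanol-dehydrated; TEM, SAED, EDS.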

[2] = Dentin slice remineralization, SEM and tubule plugging rate; parameters: species or system human; conditions: 0.1 mM peptide 12 h; for plugging rate of dentinal tubules vs control: SEM 3,000×, p < 0.0001; for dentinal tubule diameters (SEM surface) / mineral depth in dentin tubules (SEM cross section) / mineral growth on dentin (SEM surface): then artificial saliva pH 7.0, 2 w
Procedure, shortened: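 Human third-molar crown dentin cut to 5 × 5 × 2 mm slices and polished. Etched with 35% phosphoric gel for 30 s, 5.25% NaOCl for 1 min, sonicated 10 min. Soaked in 0.1 mM peptide for 12 h, rinsed, then 2 w in artificial saliva (pH 7.0) refreshed daily. Peptide-free control. SEM of surface and cross-section; plugging rate from open-tubule counts at 3,000×; n = 9; one-way ANOVA with Tukey.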

[3] = TEM/SAED/EDS of calcium phosphate; type: physicochemical; conditions: TEM; 0.1 mM peptide, pH 7.0; control: irregularly shaped aggregates
collagen membrane [4] = experiment: TGA of mineralized collagen membrane; conditions: 0.1 mM peptide, 37 °C, 7 d; n = 9; p < 0.0001
[5] = Mechanical properties of remineralized dentin; parameters: species or system human; conditions: compared with MDP-a group; 2 w mineralization
Procedure, shortened: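 Nanoindentation of the new mineral layer on dentin slices after 2 w of remineralization, tested alongside sound and etched slices. Conditions: 10 mN force, 10 s loading, 2 s hold, Poisson's ratio 0.28. Five points per sample, nine samples per group. Elastic modulus and microhardness derived from load–displacement curves; one-way ANOVA with Tukey.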

collagen membrane [6] = experiment: Calcium ion adsorption by collagen membrane, ICP-MS; conditions: 0.1 mM peptide, pH 7.0, 37 °C, 7 d, n = 9, p < 0.0001
rat type I collagen [7] = molecular target: rat type I collagen (rat, UniProt P02454 152-1207; P02466 86-1125); experiment: SPR
Sequence of rat type I collagen (rat, UniProt P02454 152-1207; P02466 86-1125) (P02454 152-1207, chain 1 of 2): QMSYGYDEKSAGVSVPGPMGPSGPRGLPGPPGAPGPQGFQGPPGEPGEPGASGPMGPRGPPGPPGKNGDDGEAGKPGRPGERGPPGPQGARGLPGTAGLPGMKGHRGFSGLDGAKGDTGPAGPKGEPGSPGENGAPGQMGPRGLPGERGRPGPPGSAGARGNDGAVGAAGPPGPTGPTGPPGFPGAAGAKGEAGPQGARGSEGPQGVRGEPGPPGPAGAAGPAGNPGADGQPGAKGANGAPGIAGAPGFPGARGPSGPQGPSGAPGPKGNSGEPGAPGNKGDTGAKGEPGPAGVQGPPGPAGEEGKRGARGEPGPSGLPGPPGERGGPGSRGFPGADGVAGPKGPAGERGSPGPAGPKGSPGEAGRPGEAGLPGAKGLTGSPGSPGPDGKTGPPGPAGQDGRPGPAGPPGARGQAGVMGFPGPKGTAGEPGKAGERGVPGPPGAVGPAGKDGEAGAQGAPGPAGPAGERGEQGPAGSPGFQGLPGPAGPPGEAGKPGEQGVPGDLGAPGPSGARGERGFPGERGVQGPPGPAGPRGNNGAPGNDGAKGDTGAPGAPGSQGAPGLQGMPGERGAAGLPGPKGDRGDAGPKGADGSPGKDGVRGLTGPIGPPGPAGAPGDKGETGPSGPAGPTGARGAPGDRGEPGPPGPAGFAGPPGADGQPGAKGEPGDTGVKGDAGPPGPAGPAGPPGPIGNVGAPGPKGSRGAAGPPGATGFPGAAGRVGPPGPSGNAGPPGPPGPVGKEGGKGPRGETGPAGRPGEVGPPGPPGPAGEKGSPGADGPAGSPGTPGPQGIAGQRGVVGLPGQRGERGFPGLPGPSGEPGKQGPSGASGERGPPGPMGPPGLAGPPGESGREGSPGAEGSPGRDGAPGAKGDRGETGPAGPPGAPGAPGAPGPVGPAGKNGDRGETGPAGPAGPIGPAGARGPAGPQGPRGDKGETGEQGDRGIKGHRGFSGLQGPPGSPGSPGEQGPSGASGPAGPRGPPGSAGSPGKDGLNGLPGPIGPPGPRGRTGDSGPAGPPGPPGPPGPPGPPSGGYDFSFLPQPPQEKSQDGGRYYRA
Sequence of rat type I collagen (rat, UniProt P02454 152-1207; P02466 86-1125) (P02466 86-1125, chain 2 of 2): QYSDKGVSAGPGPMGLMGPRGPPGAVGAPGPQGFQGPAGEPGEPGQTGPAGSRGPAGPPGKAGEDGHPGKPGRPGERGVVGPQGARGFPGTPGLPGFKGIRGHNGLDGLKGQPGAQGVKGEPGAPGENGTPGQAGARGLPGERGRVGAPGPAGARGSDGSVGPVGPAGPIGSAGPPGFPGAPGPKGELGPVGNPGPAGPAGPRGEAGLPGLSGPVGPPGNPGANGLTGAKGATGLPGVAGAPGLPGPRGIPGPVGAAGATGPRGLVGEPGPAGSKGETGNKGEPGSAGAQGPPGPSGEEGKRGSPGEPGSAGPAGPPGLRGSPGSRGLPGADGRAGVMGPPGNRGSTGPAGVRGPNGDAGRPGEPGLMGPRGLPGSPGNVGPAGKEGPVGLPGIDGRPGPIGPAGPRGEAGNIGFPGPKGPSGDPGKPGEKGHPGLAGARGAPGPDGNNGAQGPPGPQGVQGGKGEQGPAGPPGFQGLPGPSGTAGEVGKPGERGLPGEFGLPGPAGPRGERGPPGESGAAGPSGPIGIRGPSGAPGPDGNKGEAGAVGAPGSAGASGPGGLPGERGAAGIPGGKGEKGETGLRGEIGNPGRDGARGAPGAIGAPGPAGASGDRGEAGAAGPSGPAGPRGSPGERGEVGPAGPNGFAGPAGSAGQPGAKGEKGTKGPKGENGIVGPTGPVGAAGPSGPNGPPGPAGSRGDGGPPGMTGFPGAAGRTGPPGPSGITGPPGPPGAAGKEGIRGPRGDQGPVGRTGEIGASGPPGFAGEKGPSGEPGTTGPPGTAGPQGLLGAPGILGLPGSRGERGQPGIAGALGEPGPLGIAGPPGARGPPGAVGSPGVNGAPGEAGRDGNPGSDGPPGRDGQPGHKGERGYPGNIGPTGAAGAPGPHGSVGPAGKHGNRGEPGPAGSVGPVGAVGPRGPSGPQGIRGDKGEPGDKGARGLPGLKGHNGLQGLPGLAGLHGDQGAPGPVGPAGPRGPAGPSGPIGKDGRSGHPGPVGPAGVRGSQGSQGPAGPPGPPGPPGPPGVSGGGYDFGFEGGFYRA

Molecule | Rmax (rat type I collagen [1]) [RU] | kon (rat type I collagen [1]) [M⁻¹ s⁻¹] | koff (rat type I collagen [1]) [s⁻¹] | electron density distribution of collagen fiber (TEM) (type I collagen fiber) | SAED arc-shaped patterns (hkl) of hydroxyapatite (type I collagen fiber) | calcium and phosphate distribution (EDS) (type I collagen fiber) | fiber mineralization (type I collagen fiber) | plugging rate of dentinal tubules vs control ([2]; artificial saliva 2 w, n = 9) | dentinal tubule diameters (SEM surface) [2] | mineral depth in dentin tubules (SEM cross section) [2] [μm] | mineral growth on dentin (SEM surface) [2] | morphology of particles [3] | Kd (rat type I collagen [7]) [µM] | further results
CC(C)C[C@H](NC(=O)[C@H](CC(N)=O)NC(=O)[C@H](CS)NC(=O)[C@H](CO)NC(=O)[C@H](CCC(=O)O)NC(=O)[C@H](CCCCN)NC(=O)[C@@H]1CCCN1C(=O)[C@@H](N)CS)C(=O)N[C@@H](Cc1ccccc1)C(=O)N[C@H](C(=O)N[C@@H](CC(C)C)C(=O)N[C@@H](CCCCN)C(=O)N[C@@H](CC(=O)O)C(=O)O)C(C)C [CBP1495, reference compound] (H-CPKESCNLFVLKD-OH; N-terminus and C-terminus assumed) | 190942.7 | 10600 | 0.624 |  |  |  |  |  |  |  |  |  |  | binding to type I collagen (type I collagen): can bind to type I collagen with strong affinity
CC(C)C[C@H](NC(=O)[C@H](Cc1c[nH]c2ccccc12)NC(=O)[C@H](CS)NC(=O)[C@H](CO)NC(=O)[C@H](Cc1c[nH]c2ccccc12)NC(=O)[C@H](Cc1c[nH]c2ccccc12)NC(=O)[C@H](CC(=O)O)NC(=O)[C@@H](N)CS)C(=O)N[C@@H](CC(=O)O)C(=O)N[C@H](C(=O)N[C@@H](CC(C)C)C(=O)N[C@@H](CCCCN)C(=O)N[C@@H](CC(=O)O)C(=O)O)C(C)C [MDP-a] (H-CDWWSCWLDVLKD-OH; N-terminus and C-terminus assumed) | 53152.0 | 32900 | 0.594 | increase in electron density, the distribution along the collagen fiber was notably uneven, with a substantial amount of electrons present outside the fiber | 002,300 | more scattered along the fiber axis | evident fiber mineralization | increased significantly | significantly reduced | 7 | dense mineral growth was observed on the surface and inside the dentinal tubules | uneven, dense, spherical aggregated particles |  | 
CC(C)C[C@H](NC(=O)[C@H](CC(N)=O)NC(=O)[C@H](CS)NC(=O)[C@H](CO)NC(=O)[C@H](CCC(=O)O)NC(=O)[C@H](CCCCN)NC(=O)[C@@H]1CCCN1C(=O)[C@@H](N)CS)C(=O)N[C@@H](Cc1ccccc1)C(=O)N[C@H](C(=O)N[C@@H](CC(C)C)C(=O)N[C@@H](CCCCN)C(=O)N[C@@H](CC(=O)O)C(=O)N[C@@H](CC(=O)O)C(=O)N[C@@H](CO)C(=O)N[C@@H](CO)C(=O)N[C@@H](CC(=O)O)C(=O)N[C@@H](CO)C(=O)N[C@@H](CO)C(=O)N[C@@H](CC(=O)O)C(=O)N[C@@H](CO)C(=O)N[C@@H](CO)C(=O)O)C(C)C [MDP-3DSS] (H-CPKESCNLFVLKDDSSDSSDSS-OH; N-terminus and C-terminus assumed) | 65526.7 | 30800 | 0.58 | uniform and dense electron distribution, with significantly increased electron density, indicating a highly mineralized structure | 002,112,401,122 | highly concentrated along the fiber axis, with a minimal presence of these ions outside the fiber | evident fiber mineralization | increased significantly | significantly reduced | 7 | dense mineral growth was observed on the surface and inside the dentinal tubules | aggregated particles arranged in loose chains |  | residual mineral content (TGA) (collagen membrane [4]): highest residual mineral content; elastic modulus and microhardness relative to sound dentin [5]: closer to those of sound dentin group; plugging rate of dentinal tubules, MDP-3DSS vs MDP-a ([2]; artificial saliva 2 w, n = 9, p = 0.0019): greater plugging rate of dentinal tubules; calcium ion adsorption by collagen membrane, MDP-3DSS vs MDP-a (collagen membrane [6]): promoted the adsorption of calcium ions by collagen more effectively than MDP-a
CPKESCNLFVLKD [CBP1495] |  |  |  |  |  |  |  |  |  |  |  |  | 59 | 
CPKESCNLFVLKDDSSDSSDSS [MDP-3DSS] |  |  |  |  |  |  |  |  |  |  |  |  | 18.9 | 
CDWWSCWLDVLKD [MDP-a] |  |  |  |  |  |  |  |  |  |  |  |  | 18 | 
